According to article PMC5473336 (Journal of medicinal chemistry, 2016):
Entries after “also recorded” stand apart in the source; their conditions may differ. Read-outs that look alike come from different tables or passages of the source.

Legend:
[1] = target: T1, S. cerevisiae Rad51 and Rad52 proteins (Saccharomyces cerevisiae, UniProt P25454); assay: Gel-based D-loop assay with yeast recombinase; assay type: biochemical; conditions: selectivity versus human RAD51
T1 sequence (P25454 1-400): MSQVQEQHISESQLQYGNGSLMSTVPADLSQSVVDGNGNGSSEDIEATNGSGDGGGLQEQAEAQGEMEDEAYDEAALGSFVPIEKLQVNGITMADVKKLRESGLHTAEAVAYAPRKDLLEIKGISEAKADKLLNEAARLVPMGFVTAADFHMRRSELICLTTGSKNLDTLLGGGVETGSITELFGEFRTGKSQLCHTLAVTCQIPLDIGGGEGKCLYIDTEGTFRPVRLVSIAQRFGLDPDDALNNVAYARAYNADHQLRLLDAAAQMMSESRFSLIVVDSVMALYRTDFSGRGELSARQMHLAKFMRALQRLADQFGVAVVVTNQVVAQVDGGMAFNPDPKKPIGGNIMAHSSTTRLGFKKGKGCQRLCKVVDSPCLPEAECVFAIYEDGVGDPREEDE

[2] = test system: 293-DR-GFP cells; assay: RAD51 cytological focus formation after irradiation; assay type: cell-based, human; conditions: IR-induced, 8 h time course
[3] = target: T2, RAD51 (Homo sapiens, UniProt Q06609); assay: Gel-based D-loop assay; assay type: biochemical
T2 sequence (Q06609 1-339): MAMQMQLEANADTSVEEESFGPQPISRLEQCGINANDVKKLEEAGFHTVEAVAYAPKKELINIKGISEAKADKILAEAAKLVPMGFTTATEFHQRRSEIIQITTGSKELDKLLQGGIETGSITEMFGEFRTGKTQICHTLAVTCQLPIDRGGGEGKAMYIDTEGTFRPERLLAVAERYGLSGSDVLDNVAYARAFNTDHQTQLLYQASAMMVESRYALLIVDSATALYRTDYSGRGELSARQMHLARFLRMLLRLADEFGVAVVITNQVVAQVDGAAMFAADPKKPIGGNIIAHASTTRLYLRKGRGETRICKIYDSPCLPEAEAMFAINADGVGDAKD

[4] = target: E. coli RecA protein (Escherichia coli, UniProt P0A7G6); assay: Gel-based D-loop assay with bacterial recombinase; assay type: biochemical; conditions: selectivity versus human RAD51
E. coli RecA protein, sequence (P0A7G6 whole entry): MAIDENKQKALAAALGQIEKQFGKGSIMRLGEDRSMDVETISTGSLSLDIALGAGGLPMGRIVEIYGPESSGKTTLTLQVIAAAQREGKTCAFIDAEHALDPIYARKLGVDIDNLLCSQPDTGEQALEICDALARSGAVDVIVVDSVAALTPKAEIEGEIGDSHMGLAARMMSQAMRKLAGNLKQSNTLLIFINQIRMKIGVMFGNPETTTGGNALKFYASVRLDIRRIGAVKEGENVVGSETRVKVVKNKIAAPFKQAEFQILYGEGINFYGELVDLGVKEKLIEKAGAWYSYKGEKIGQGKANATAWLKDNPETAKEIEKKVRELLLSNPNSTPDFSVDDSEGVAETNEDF

[5] = target: T2, RAD51; assay: Fluorescence polarization-based RAD51-DNA binding assay
[6] = test system: U2OS, PC-3, and MCF-7 tumor cell lines; assay: Clonogenic survival assay after ionizing radiation; assay type: cell-based; conditions: compound given immediately after irradiation, for the duration of outgrowth
Summary of the method: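 X-ray irradiation at 1.5 Gy/min of subconfluent flask cultures, then trypsinized and seeded at 1000–1500 cells/well in complete medium with 0.5% DMSO plus compound at the indicated dose. Grown 7–11 days until colonies reached at least 50 cells, then fixed and stained in 6% glutaraldehyde + 0.5% crystal violet. Colonies counted automatically. PC-3 kept in DMEM:F12 (1:1), 10% FCS, penicillin/streptomycin.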

[7] = test system: 293-SA-GFP cells; assay: Single-strand annealing; assay type: cell-based, human; conditions: concentration range that inhibits HR, 24 h post-transfection
Summary of the method: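 Cells electroporated in Opti-MEM with 37.5 μg/mL I-SceI plasmid (pCBASce) or empty pCAGGS vector at 325 V, 975 μF. Then seeded in complete DMEM + 0.5% DMSO with compound and grown out 24 h. Harvested into PBS with 1 μg/mL 7-AAD for flow cytometry, gating out dead/apoptotic cells by size, shape and 7-AAD. Read-out is the GFP-positive fraction of live cells; three replicates, standard error.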

[8] = test system: human cells; conditions: following irradiation; cited from earlier work
[9] = test system: RAD51; conditions: cited from earlier work
[10] = test system: RAD51; conditions: cited from earlier work; remark: listed apart in the source

| Compound | inhibition of D-loop activity of Saccharomyces cerevisiae Rad51 (in words) [1] | appearance of RAD51 subnuclear foci in response to DNA damage (in words) [2] | D-loop inhibitory activity (in words) [3] | inhibition of D-loop activity of Escherichia coli RecA (in words) [4] | influence on RAD51-ssDNA binding (in words) [5] | sensitization of cancer cells to radiation, clonogenic survival (in words) [6] | effect on SSA activity (in words) [7] | RAD51 foci at DSB sites in cells (in words) [8] | RAD51 D-loop activity (in words) [9] | RAD51 D-loop activity (in words) ([9]; listed as Halenaquinone) | RAD51 ssDNA binding activity (in words) [10] |
| --- | --- | --- | --- | --- | --- | --- | --- | --- | --- | --- | --- |
| CCNc1ccc(-c2nc3ccccc3n3cccc23)cc1 [Compound 9h, N-Ethyl-4-(pyrrolo[1,2-a]quinoxalin-4-yl)aniline] | no significant inhibition | does not inhibit | allow for D-loop inhibition | no significant inhibition | almost no impact | significantly sensitizes | does not stimulate SSA | – | – | – | – |
| C[C@@]12CCC(=O)c3coc(c31)C(=O)c1cc3c(cc12)C(=O)C=CC3=O [halenaquinone] | – | – | – | – | – | – | – | inhibit the formation of RAD51 foci; also recorded: reduces the subnuclear appearance of RAD51 foci | specifically inhibit D-loop formation | strongly inhibit | sparing |
